The record followed here is ChEMBL document CHEMBL4428067, “Drug Discovery against Psoriasis: Identification of a New Potent FMS-like Tyrosine Kinase 3 (FLT3) Inhibitor, 1-(4-((1H-Pyrazolo[3,4-d]pyrimidin-4-yl)oxy)-3-fluorophenyl)-3-(5-(tert-butyl)isoxazol-3-yl)urea, That Showed Potent Activity in a Psoriatic Animal Model” (J Med Chem, 2016).

The species named for assay [1] is Mus musculus. Put plainly: Antipsoriatic activity in K14-VEGF transgenic mouse model of psoriasis assessed as lower left quadrant FLT3+/CD11c+/B220+ pDC cells in psoriatic plaque lesion at 0.05% applied tropically over lesion for continuous 29 days by flow cytometric analysis (reference value: 4.97%). The format is functional. Background: In flow cytometry, cells or beads pass a laser one at a time.

In assay [2] the target is T1, Receptor-type tyrosine-protein kinase FLT3 (Homo sapiens, UniProt P36888).
T1 sequence (P36888 whole entry): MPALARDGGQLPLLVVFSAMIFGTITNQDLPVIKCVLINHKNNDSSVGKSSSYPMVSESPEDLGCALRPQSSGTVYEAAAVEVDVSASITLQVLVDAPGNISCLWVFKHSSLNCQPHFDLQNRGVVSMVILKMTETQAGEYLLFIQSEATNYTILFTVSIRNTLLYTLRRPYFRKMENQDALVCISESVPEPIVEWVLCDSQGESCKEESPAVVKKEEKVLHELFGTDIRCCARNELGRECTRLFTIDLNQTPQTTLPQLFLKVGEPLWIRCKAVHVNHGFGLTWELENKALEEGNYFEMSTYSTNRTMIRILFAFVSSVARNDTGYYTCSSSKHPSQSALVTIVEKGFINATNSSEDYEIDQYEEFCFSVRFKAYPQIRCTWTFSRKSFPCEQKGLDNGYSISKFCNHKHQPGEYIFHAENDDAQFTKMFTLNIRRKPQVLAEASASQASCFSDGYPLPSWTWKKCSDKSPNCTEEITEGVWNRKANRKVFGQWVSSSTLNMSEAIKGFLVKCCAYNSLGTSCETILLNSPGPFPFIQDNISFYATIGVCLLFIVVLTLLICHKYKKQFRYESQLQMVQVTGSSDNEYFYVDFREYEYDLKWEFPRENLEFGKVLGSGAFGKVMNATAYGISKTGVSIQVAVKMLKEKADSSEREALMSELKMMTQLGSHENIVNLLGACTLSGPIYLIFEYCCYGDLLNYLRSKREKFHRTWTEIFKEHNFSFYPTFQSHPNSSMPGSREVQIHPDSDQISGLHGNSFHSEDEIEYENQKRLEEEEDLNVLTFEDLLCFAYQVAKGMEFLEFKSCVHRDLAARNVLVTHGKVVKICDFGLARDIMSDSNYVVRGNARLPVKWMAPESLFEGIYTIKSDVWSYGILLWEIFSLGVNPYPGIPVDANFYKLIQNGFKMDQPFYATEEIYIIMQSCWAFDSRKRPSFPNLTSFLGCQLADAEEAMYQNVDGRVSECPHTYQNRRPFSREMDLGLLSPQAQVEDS
Put plainly: Inhibition of recombinant human N-terminal GST-tagged FLT3 (564 to end residues) expressed by baculovirus in Sf21 insect cells measured after 10 mins in presence of [gamma-33P]ATP by scintillation counter method.

For assay [3], the target named is T2, Receptor-type tyrosine-protein kinase FLT3 (Mus musculus) (UniProt Q00342).
T2 sequence (whole entry): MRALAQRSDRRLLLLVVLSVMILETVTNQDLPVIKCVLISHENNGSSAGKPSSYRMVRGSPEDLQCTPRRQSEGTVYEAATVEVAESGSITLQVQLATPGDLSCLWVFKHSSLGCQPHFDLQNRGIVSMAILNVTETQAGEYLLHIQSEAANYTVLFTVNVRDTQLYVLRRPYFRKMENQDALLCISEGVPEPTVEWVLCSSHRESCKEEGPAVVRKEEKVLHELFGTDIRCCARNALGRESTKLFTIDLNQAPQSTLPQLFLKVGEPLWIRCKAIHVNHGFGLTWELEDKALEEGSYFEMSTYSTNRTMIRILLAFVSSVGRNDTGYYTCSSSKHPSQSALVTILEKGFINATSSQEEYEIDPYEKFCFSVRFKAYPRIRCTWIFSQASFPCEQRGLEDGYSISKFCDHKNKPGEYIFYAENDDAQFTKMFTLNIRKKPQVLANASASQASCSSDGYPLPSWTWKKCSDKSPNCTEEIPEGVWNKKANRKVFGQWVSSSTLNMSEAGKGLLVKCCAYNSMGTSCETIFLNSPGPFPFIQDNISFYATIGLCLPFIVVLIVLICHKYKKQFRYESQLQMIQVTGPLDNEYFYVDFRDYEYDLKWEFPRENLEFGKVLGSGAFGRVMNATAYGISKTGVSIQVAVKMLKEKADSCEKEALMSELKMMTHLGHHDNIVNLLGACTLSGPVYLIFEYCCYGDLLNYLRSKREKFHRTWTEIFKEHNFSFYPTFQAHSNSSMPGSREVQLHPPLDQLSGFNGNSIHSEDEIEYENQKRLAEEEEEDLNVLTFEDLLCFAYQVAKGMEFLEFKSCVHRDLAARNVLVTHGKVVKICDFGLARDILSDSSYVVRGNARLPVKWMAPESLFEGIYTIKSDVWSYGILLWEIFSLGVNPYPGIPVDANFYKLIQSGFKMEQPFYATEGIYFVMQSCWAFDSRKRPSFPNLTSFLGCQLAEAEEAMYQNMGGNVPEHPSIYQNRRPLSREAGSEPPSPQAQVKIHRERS
Put plainly: Inhibition of FLT3 in Balb/c mouse BMDCs assessed as suppression of FLT3L-induced mDC formation measured as upper left quadrant cells level treated on day 9 post 9 days of FLT3L-stimulation measured after 24 hrs by CD11c PerCP and I-A/I-E (MHC class II) FITC staining based flow cytometric analysis (reference value: 31.8%). Also on record: scale not given: the % may be the effect or the level left. In outline:
(§1)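 BALB/c bone marrow cells were cultured at 1×10^6/ml with FLT3L in supplemented RPMI-1640 for 9 days. Compound in DMSO or 0.1% DMSO was added on day 9 for 24 h. Cells were stained for 30 min with CD11c PerCP plus B220 FITC (pDC: CD11c+ B220+) or MHC II FITC (mDC: CD11c+ MHC II+), then analysed by flow cytometry. Three independent experiments.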

For assay [4], the species on record is Mus musculus. Put plainly: Antipsoriatic activity in K14-VEGF transgenic mouse model of psoriasis assessed as reduction in focal parakeratinosis at 0.05% applied tropically over lesion for continuous 29 days by H and E staining method relative to vehicle control. It is filed as functional, organism-based. In a few lines: (§2)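 Homozygous K14-VEGF mice, 3–4 months old, with moderate to serious psoriasis; n=3 per group. Cream with 0.05% compound or vehicle cream smeared on lesions. Head and neck tissue sections taken after 29 days of treatment and HE-stained. Baker pathological score from 5 random fields, given as mean and SD. Epidermal thickness from 8 random fields, given as mean ± SEM.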

For assay [5], the target named is T2, Receptor-type tyrosine-protein kinase FLT3 (Mus musculus). The assay can be described thus: Inhibition of FLT3 in Balb/c mouse BMDCs assessed as suppression of FLT3L-induced mDC formation measured as lower left quadrant cells level treated on day 9 post 9 days of FLT3L-stimulation measured after 24 hrs by CD11c PerCP and I-A/I-E (MHC class II) FITC staining based flow cytometric analysis (reference value: 43.7%). Also on record: scale not given: the % may be the effect or the level left. In outline:
as §1

The species named for assay [6] is Mus musculus. The assay can be described thus: Antipsoriatic activity in K14-VEGF transgenic mouse model of psoriasis assessed alleviation in lack of granular layer at 0.05% applied tropically over lesion for continuous 29 days by H and E staining method relative to vehicle control. It is filed as functional, organism-based. In a few lines:
as §2

The source made the active and inactive calls. The calls are words filed in the database; no cut-off is given here.

Take `CC(C)(C)c1cc(NC(=O)Nc2ccc(Oc3ncnc4[nH]ncc34)c(F)c2)no1`: the Activity turned out to be 11% in the assay listed under Mus musculus [1], 23.5% in assay [3] and 54.7% in assay [5]. Further, in assay [2], the concentration for half-maximal inhibition (IC50) (usually the concentration that gives 50% inhibition) was found to be 5 nM. Also, the result in the assay filed under Mus musculus [4] and in the assay filed under Mus musculus [6] was Active.
